Series [1] concerns Staphylococcus aureus. The series is described as follows: Bactericidal activity against methicillin-resistant Staphylococcus aureus ATCC 33591 infected in 90% human whole blood at 3.6 uM after 3 hrs. The class given is functional, organism-based. The method in brief:
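MRSA (30 μL of 10^6 CFU/mL in 0.9% saline) mixed with compound at 3.6 μM and 270 μL fresh human whole blood. Incubated 3 h at 37 °C.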

For series [2], the system named is Staphylococcus aureus. Kind of series: Antibacterial activity against methicillin-resistant Staphylococcus aureus ATCC 33591 assessed as induction of cytoplasmic membrane permeabilization at 10 uM measured for 10 mins by propidium iodide uptake assay. It is filed as functional, organism-based. The method in brief: (§1)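 Mid-log (6 h) cells harvested at 4 °C, washed and resuspended in PBS pH 7.2. Compound added to cells with 10 μM propidium iodide. Fluorescence (ex 535/em 617 nm) monitored 10 min at RT; the rise in PI fluorescence taken as inner membrane permeabilization.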

In series [3] the test system is Staphylococcus aureus. Kind of series: Ratio of MIC for methicillin-resistant Staphylococcus aureus ATCC 33591 measured after 52 serial passages to MIC for methicillin-resistant Staphylococcus aureus ATCC 33591. It is filed as functional. The method in brief:
(§2)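 Serial passage: the MIC assay is run against MRSA, then cells from the one-half-MIC well of the previous assay are harvested and inoculated into fresh yeast-dextrose broth for the next MIC assay after 24 h incubation. Repeated for […] passages; MIC plotted against passage number and fold increase in MIC determined.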

In series [4] the test system is Enterococcus faecium. The series is described as follows: Antibacterial activity against vancomycin-sensitive Enterococcus faecium ATCC 19634 assessed as growth inhibition by broth microdilution method. The class given is functional. The method in brief: (§3)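 Broth microdilution per CLSI; compounds serially diluted in autoclaved water. Bacteria grown 6 h in suitable media, diluted to 10⁵ CFU/mL; compound added to bacterial suspension, incubated at 37 °C, OD600 read. Triplicate wells, experiment done at least twice; mean OD versus concentration sigmoidally fitted, MIC taken where OD equals no-bacteria control.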

Series [5] has as its system Staphylococcus aureus. Kind of series: Antibacterial activity against methicillin-resistant Staphylococcus aureus ATCC 33591 assessed as leakage of intracellular potassium ion at 10 uM measured for 10 mins by PBFI-AM dye-based spectrofluorometric analysis relative to control. It is filed as functional. The method in brief:
(§4)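 Mid-log (6 h) cells washed twice and resuspended in 10 mM HEPES pH 7.2 with 0.5% glucose. Signal stabilized 60 s at RT, then 1 μM PBFI-AM added and a 2 min baseline recorded before compound.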

For series [6], the system named is Staphylococcus aureus. The series is described as follows: Antibacterial activity against methicillin-resistant Staphylococcus aureus ATCC 33591 assessed as induction of membrane depolarization at 10 uM measured for 10 mins by DiSC3(5) dye-based spectrofluorometric analysis. The class given is functional, organism-based. The method in brief: (§5)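 Membrane potential assay with DiSC3(5): dye added to cells until maximal uptake, seen as a fluorescence minimum (about 10 min). Compounds then added and depolarization followed as the fluorescence increase over a further 10 min.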

Series [7] has as its system Staphylococcus aureus. Kind of series: Antibacterial activity against methicillin-resistant Staphylococcus aureus ATCC 33591 infected in CD-1 mouse neutropenic thigh infection model assessed as reduction of bacterial burden in thigh at 12 mg/kg, iv bid administered as 12 hrs interval measured after 24 hrs. The class given is functional, organism-based. Also noted: dose 12 mg/kg. The method in brief: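 Neutropenic mouse thigh model: about 50 μL MRSA inoculum injected into the thigh. About 1 h later, iv treatment twice at 12 h intervals with saline, vancomycin or compound at 12 mg/kg. At 24 h, thigh homogenate dilutions plated and incubated overnight at 37 °C; titer expressed as log10 CFU/g thigh.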

In series [8] the test system is Enterococcus faecium. The series is described as follows: Antibacterial activity against vancomycin-resistant VanA phenotype of Enterococcus faecium ATCC 51559 assessed as induction of cytoplasmic membrane permeabilization at 10 uM measured for 10 mins by propidium iodide uptake assay. The class given is functional, organism-based. The method in brief:
as §1

Series [9] has as its system Enterococcus faecium. Kind of series: Antibacterial activity against vancomycin-resistant VanA phenotype of Enterococcus faecium ATCC 51559 assessed as induction of membrane depolarization at 10 uM measured for 10 mins by DiSC3(5) dye-based spectrofluorometric analysis. It is filed as functional, organism-based. The method in brief: as §5
Series [10] deals with Staphylococcus aureus. The series is described as follows: Antibacterial activity against methicillin-resistant Staphylococcus aureus ATCC 33591 assessed as growth inhibition by broth microdilution method. It is filed as functional. The method in brief: (§6)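 Broth microdilution per CLSI; compounds serially diluted in sterile water, added to bacteria at 10^5 CFU/mL (diluted from 6 h cultures). Incubated at 37 °C, OD600 read. Triplicate wells, experiment done at least twice. Mean OD plotted against concentration and fitted sigmoidally; MIC taken where OD matches the no-bacteria control.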
(Broth dilution looks for growth in wells or tubes with falling amounts of substance.)

Series [11] has as its system Staphylococcus aureus. Kind of series: Antibacterial activity against methicillin-sensitive Staphylococcus aureus MTCC 737 assessed as growth inhibition by broth microdilution method. The class given is functional. The method in brief:
as §3

For series [12], the system named is Enterococcus faecium. The series is described as follows: Antibacterial activity against vancomycin-resistant VanA phenotype of Enterococcus faecium ATCC 51559 assessed as growth inhibition by broth microdilution method. It is filed as functional. The method in brief:
as §6

The test system of series [13] is Staphylococcus aureus. The series is described as follows: Antibacterial activity against vancomycin-intermediate-resistant Staphylococcus aureus assessed as growth inhibition by broth microdilution method. The class given is functional. The method in brief: as §6
The test system of series [14] is Staphylococcus aureus. The series is described as follows: Bacteriostatic activity against methicillin-resistant Staphylococcus aureus ATCC 33591 measured over 24 hrs. The class given is functional, organism-based. The method in brief:
(§7)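 MRSA in yeast-dextrose broth, starting inoculum 1.6 × 10^8 CFU/mL. […] Samples taken at 0, 1, 2, 3, 6 and 24 h, diluted 10-fold serially in saline and plated on yeast-dextrose agar. Colonies counted after 24 h at 37 °C; log10 CFU/mL reported.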

The test system of series [15] is Staphylococcus aureus. The series is described as follows: Antibacterial activity against methicillin-resistant Staphylococcus aureus ATCC 33591 assessed as growth inhibition measured after 20 serial passages. It is filed as functional, organism-based. The method in brief:
as §2

For series [16], the system named is Enterococcus faecium. The series is described as follows: Antibacterial activity against vancomycin-resistant VanA phenotype of Enterococcus faecium ATCC 51559 assessed as induction of membrane depolarization measured at < 3 mins by DiSC3(5) dye-based spectrofluorometric analysis. It is filed as functional, organism-based. The method in brief:
as §5

For series [17], the system named is Staphylococcus aureus. Kind of series: Antibacterial activity against methicillin-resistant Staphylococcus aureus ATCC 33591 assessed as growth inhibition measured after 52 serial passages. The class given is functional, organism-based. The method in brief: as §2
Series [18] can be described thus: Hemolytic activity in human RBC up to 1000 uM after 1 hr. The class given is ADME, cell-based. The settings on record: erythrocyte. The method in brief:
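Centrifuged, supernatant A540 read. Controls: no compound and 1 vol % Triton X-100 (100% lysis); % hemolysis = (A − A0)/(Atotal − A0) × 100.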

For series [19], the system named is Staphylococcus aureus. The series is described as follows: Bactericidal activity against methicillin-resistant Staphylococcus aureus ATCC 33591 assessed as log10 reduction of bacterial count at MIC measured over 24 hrs. The class given is functional. The method in brief: as §7
In the next series the test system is HeLa. The series is described as follows: Cytotoxicity against human HeLa cells assessed as cell survival up to 100 uM after 24 hrs by MTT assay. The class given is cell-based. The method in brief:
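HeLa cells grown in DMEM with 10% FBS to 70–80% confluency, then exposed to serially diluted compounds for 24 h at 37 °C, 5% CO2. MTT (5 mg/mL solution) added for 3 h, formazan dissolved in DMSO, A570 read. Survival calculated relative to untreated and 10% Triton X-100 controls.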

Series [20] deals with Staphylococcus aureus. Kind of series: Bactericidal activity against methicillin-resistant Staphylococcus aureus ATCC 33591 assessed as log10 reduction of bacterial count at 6 times MIC measured over 24 hrs. It is filed as functional. The method in brief: as §7
Series [21] concerns Staphylococcus aureus. The series is described as follows: Antibacterial activity against methicillin-resistant Staphylococcus aureus ATCC 33591 assessed as induction of cytoplasmic membrane permeabilization measured within 5 mins by propidium iodide uptake assay. It is filed as functional, organism-based. The method in brief: as §1
The test system of series [22] is Enterococcus faecium. Kind of series: Antibacterial activity against vancomycin-resistant VanA phenotype of Enterococcus faecium ATCC 51559 assessed as leakage of intracellular potassium ion at 10 uM measured for 10 mins by PBFI-AM dye-based spectrofluorometric analysis. It is filed as functional, organism-based. The method in brief: as §4
Series [23] has as its system Staphylococcus aureus. Kind of series: Antibacterial activity against methicillin-resistant Staphylococcus aureus ATCC 33591 assessed as induction of membrane depolarization measured at < 3 mins by DiSC3(5) dye-based spectrofluorometric analysis. It is filed as functional, organism-based. The method in brief: as §5
Series [24] can be described thus: Hemolytic activity in human RBC up to 100 uM after 1 hr. The class given is ADME, cell-based. The note with it: erythrocyte. The method in brief: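 Incubated 1 h at 37 °C, then centrifuged and supernatant A540 read. % hemolysis calculated against no-compound wells and 1 vol% Triton X-100 wells taken as 100% lysis.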
Series [25] deals with Enterococcus faecium. The series is described as follows: Potency index, ratio of dalbavancin MIC90 to compound MIC for vancomycin-resistant VanA phenotype of Enterococcus faecium ATCC 51559. The class given is functional.

The source made the active and inactive calls. The calls are words filed in the database; no cut-off is given here. Bounds are passed on as bounds.

On to `CN[C@H](CC(C)C)C(=O)N[C@H]1C(=O)N[C@@H](CC(N)=O)C(=O)N[C@H]2C(=O)N[C@H]3C(=O)N[C@H](C(=O)N[C@H](C(=O)O)c4cc(O)cc(O)c4-c4cc3ccc4O)[C@H](O)c3ccc(c(Cl)c3)Oc3cc2cc(c3O[C@@H]2O[C@H](CO)[C@@H](O)[C@H](O)[C@H]2O[C@H]2C[C@](C)(N)[C@H](O)[C@H](C)O2)Oc2ccc(cc2Cl)[C@H]1O` [VANCOMYCIN], for which the result with Staphylococcus aureus [1], in the series with Staphylococcus aureus [7] and in the series with Staphylococcus aureus [15] was Active. The result with Staphylococcus aureus [2], with Staphylococcus aureus [6], in the series with Enterococcus faecium [8] and in the series on Enterococcus faecium [9] was inactive. Also, the Ratio with Staphylococcus aureus [3] is recorded as more than 20. Besides, the MIC – broadly, the lowest concentration found to suppress growth – was 0.6 µM in the series with Enterococcus faecium [4]; 0.63 µM with Staphylococcus aureus [10]; 0.63 µM with Staphylococcus aureus [11]; 750 µM in the series on Enterococcus faecium [12]; 13 µM in the series with Staphylococcus aureus [13]. Further, the Activity was 100% with Staphylococcus aureus [5] and “Dose-dependent effect” in the series with Staphylococcus aureus [14].
With `CCCCCCCC[N+](C)(C)CCCNC(=O)[C@H]1NC(=O)[C@H]2NC(=O)[C@H](NC(=O)[C@@H]3NC(=O)[C@H](CC(N)=O)NC(=O)[C@H](NC(=O)[C@@H](CC(C)C)NC)[C@H](O)c4ccc(c(Cl)c4)Oc4cc3cc(c4O[C@@H]3O[C@H](CO)[C@@H](O)[C@H](O)[C@H]3O[C@H]3C[C@](C)(N)[C@H](O)[C@H](C)O3)Oc3ccc(cc3Cl)[C@H]2O)c2ccc(O)c(c2)-c2c(O)cc(O)cc21.O=C([O-])C(F)(F)F`, the outcome with Staphylococcus aureus [1], in the series on Staphylococcus aureus [17], in the series with Staphylococcus aureus [7], with Enterococcus faecium [8] and with Enterococcus faecium [22] was Active. Besides, the Activity entry was “Dose-dependent effect” in the series on Enterococcus faecium [16]; “Non-toxic” in series [18]; 43% in the series with Staphylococcus aureus [5]; “Non-toxic” in the series with HeLa; “Dose-dependent effect” with Staphylococcus aureus [21]; “Dose-dependent effect” in the series on Staphylococcus aureus [23]. Also, the values for the log10cfu in the series on Staphylococcus aureus [19] and in the series on Staphylococcus aureus [20] were 8 and 3, respectively. Also, the minimal inhibitory concentration (MIC) amounted to 0.15 µM in the series with Enterococcus faecium [4]; 0.31 µM in the series on Staphylococcus aureus [10]; 0.31 µM in the series on Staphylococcus aureus [11]; 12.5 µM with Enterococcus faecium [12]; 0.4 µM in the series with Staphylococcus aureus [13].
As for `CCCCCCCCCCCCCC[N+](C)(C)CCCNC(=O)[C@H]1NC(=O)[C@H]2NC(=O)[C@H](NC(=O)[C@@H]3NC(=O)[C@H](CC(N)=O)NC(=O)[C@H](NC(=O)[C@@H](CC(C)C)NC)[C@H](O)c4ccc(c(Cl)c4)Oc4cc3cc(c4O[C@@H]3O[C@H](CO)[C@@H](O)[C@H](O)[C@H]3O[C@H]3C[C@](C)(N)[C@H](O)[C@H](C)O3)Oc3ccc(cc3Cl)[C@H]2O)c2ccc(O)c(c2)-c2c(O)cc(O)cc21.O=C([O-])C(F)(F)F`, the result in the series on Staphylococcus aureus [1], in the series with Staphylococcus aureus [17], in the series with Staphylococcus aureus [5], with Enterococcus faecium [8] and with Enterococcus faecium [22] was Active. In addition, the Activity result is “Dose-dependent effect” with Enterococcus faecium [16]; “Non-toxic” in the series with HeLa; “Dose-dependent effect” with Staphylococcus aureus [21]; “Non-toxic” in series [24]; “Dose-dependent effect” in the series on Staphylococcus aureus [23]. For the same compound, the log10cfu with Staphylococcus aureus [19] and in the series with Staphylococcus aureus [20] was more than 5 each time. The minimum inhibitory concentration (MIC) with Enterococcus faecium [4] was determined as 0.12 µM; with Staphylococcus aureus [10], 0.65 µM; in the series on Staphylococcus aureus [11], 1.25 µM; with Enterococcus faecium [12] it was 0.7 µM; in the series with Staphylococcus aureus [13], 0.36 µM. Further, the Ratio in the series on Enterococcus faecium [25] came out at 25.

These data come from ChEMBL document CHEMBL3259723, “Membrane active vancomycin analogues: a strategy to combat bacterial resistance” (J Med Chem, 2014).
